Rows were chosen to be rich in hits. Some 1.3% of all compounds tested hit in one or more screens of this group.
RAD54 branch – blocks human RAD54 Holliday junction branch migration; actives 0.14% (n = 360,000); AID 602329; FAM/BHQ fluorescence; inhibition, % at 10.4 µM; Q92698;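 active = mean normalized replicate activity at least 40 and at least half of replicates scoring 40 or more; inconclusive = only one of the two criteria met; inactive = mean below 40 and under half of replicates reaching 40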;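 also: inhibitors cause a drop in the FAM fluorescence signal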
Target sequence (Q92698 whole entry, looked up): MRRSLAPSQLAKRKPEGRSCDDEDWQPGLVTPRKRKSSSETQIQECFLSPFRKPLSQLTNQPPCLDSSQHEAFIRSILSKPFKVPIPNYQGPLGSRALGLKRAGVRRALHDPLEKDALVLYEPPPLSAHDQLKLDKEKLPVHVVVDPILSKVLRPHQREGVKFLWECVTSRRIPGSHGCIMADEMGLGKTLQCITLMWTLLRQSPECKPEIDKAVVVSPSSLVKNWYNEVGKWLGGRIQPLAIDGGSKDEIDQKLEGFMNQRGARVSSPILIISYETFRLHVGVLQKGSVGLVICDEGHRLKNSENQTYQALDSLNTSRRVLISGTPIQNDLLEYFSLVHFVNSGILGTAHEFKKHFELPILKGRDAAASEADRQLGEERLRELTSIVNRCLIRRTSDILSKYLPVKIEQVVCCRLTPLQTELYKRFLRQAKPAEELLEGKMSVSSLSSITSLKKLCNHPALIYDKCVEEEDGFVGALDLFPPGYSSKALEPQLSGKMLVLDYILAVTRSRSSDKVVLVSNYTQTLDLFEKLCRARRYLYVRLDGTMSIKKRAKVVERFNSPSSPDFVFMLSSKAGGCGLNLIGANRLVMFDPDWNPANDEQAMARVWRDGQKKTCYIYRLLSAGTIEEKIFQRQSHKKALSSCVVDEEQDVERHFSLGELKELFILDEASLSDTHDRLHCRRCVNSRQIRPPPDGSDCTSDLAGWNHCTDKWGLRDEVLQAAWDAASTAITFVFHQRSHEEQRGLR
RAD52 inh – inhibitors of human RAD52 DNA annealing; P43351; recombinant RAD52 DNA annealing, FRET fluorescence; inhibition, % at 18.7 µM; actives 0.46% (n = 360,000); AID 651710;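 active = every replicate showing at least 50% inhibition; inconclusive = mean inhibition at least 50% but not in every replicate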
PAX8 reporter – inhibitors of PAX8 transcriptional activity in RMG-I cells; actives 1.2% (n = 360,000); inhibition, % at 12.6 µM; RMG-I TPO-luciferase reporter, SteadyGlo, 24 h; AID 652154;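 active = mean replicate inhibition at least 60% with every replicate also reaching 60%; inconclusive = only one of the two criteria is met; inactive = mean below 60% and not all replicates reaching 60%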;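 also: luciferase light reporting Pax8 driven TPO promoter activity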
FN deposition inh – fibronectin deposition inhibition; AH1F fibroblasts, Alexa488-fibronectin deposition fluorescence, overnight; actives 0.086% (n = 350,000); inhibition, % at 12.6 µM; AID 743247;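 active = mean inhibition across replicates of 30% or more, regardless of how many single replicates reach that level; inconclusive = mean under 30% yet at least half of replicates reach 30%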
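test system = AH1F fibroblasts assembling fluorescent fibronectin matrix | quantity = 10000 AH1F cells per well | buffer or medium = DMEM plus 2% serum, read in PBS | doses = single dose, pinned | incubation = 1 h cell attachment, overnight exposure to compound and label | detection = fluorescence at 485 nm excitation, 525 nm emission | read-out basis = inhibition from reduced deposited-fibronectin fluorescence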
DNA binder FP – DNA binding artifact in RAD52 counter-screen. shares compounds with RAD52 inh. Salmon sperm DNA/acridine orange FP displacement. AC50, µM. actives 8% (n = 1,000). AID 652128;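 active = fitted half-maximal concentration for signal loss at or below twice the highest dose tested, in every separate run, actives reach about 64 µM in these data; inconclusive = runs disagree, or flat partial signal loss, or poor fit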
Hits are given with their value; i = inactive; ? = inconclusive; nt = not tested or not shown; ! = not confirmed by another sample.

SMILES	RAD54 branch	RAD52 inh	PAX8 reporter	FN deposition inh	DNA binder FP
C=CC(=C)CC(NC)c1ccccc1 (centres undefined)	i	59	nt	nt	i
Cc1cc(SCCC(=O)O)nc2c(C)cccc12	i	nt	i	i	nt
CCOc1ccc(CN(C)C(=O)CCNC(=O)c2ccco2)cc1	i	i	i	i	nt
CN(C)c1ccc(C=c2c3ccccc3n3c2c2c([n+]3C)CCCC2)cc1	nt	89.1	91.3	i	6.93µM
CC(=O)Nc1cccc(NC(=O)C(=O)Nc2ccc3c(c2)N(C(=O)C2CC2)CCC3)c1	nt	i	i	i	nt
Cc1cc(OCCCN2CCC(C(O)(c3ccccc3)c3ccccc3)CC2)ccc1Br	nt	54.7	i	i	i
O=C(CN1CCCCC1)Nc1ccc(N2CCCCCC2)cc1	nt	62	i	i	i
Nc1ccc(CCn2ccnc2)cc1	i	50.7	i	i	i
NC(=NCc1ccc2c(c1)OCO2)NC(=O)c1ccccc1	nt	51	i	i	i
C=CCN1C(=O)[C@@]2(O[C@@H](CCO)[C@H]([Si](C)(C)c3ccc(OC)cc3)[C@H]2C)c2cc(N3CCC3=O)ccc21	i	i	i	nt	nt
Cc1cc(C)c2nc(N(CCCN(C)C)C(=O)c3ccc(S(=O)(=O)N4CCCCCC4)cc3)sc2c1	i	61	i	i	i
CC[C@H](C)Cc1cn([C@@H](CCCN=C(N)N)C(=O)NCCCCCCCCCCC(=O)N2CCNCC2)nn1	i	52	i	i	i
CN(C)CCCN(C(=O)c1ccc2c(c1)CCCC2)c1nc2c(F)cccc2s1	i	75	i	i	i
Cc1ccc(-n2ncc3c(N4CCCC4)ncnc32)c(C)c1	i	nt	i	i	nt
O=C(Nc1ccc(OCC(F)(F)C(F)F)c(C(F)(F)F)c1)c1ccccc1	i	nt	nt	nt	nt
CN(C)CCCNC(=O)/C(=C\c1ccc(-c2ccc(Br)cc2)o1)NC(=O)c1ccccc1	?	62	i	i	i
COc1cc(/C=N/NC(=O)CNC(=O)c2ccco2)ccc1O	i	i	i	i	nt
Cc1[nH]n(-c2cccc(Cl)c2)c(=O)c1C=NC12CN3CN(CN(C3)C1)C2	i	nt	nt	nt	nt
COc1cc2c(cc1OC)-c1cc3ccc(OC)c(OC)c3c[n+]1CC2	59.9	79.7	i	i	i
Cc1ccc(S(=O)(=O)N(C)C[C@H]2Oc3cc(C4=CCCC4)ccc3S(=O)(=O)N([C@H](C)CO)C[C@H]2C)cc1	i	i	i	nt	nt
N#C[C@H]1[C@@H](c2ccc(-c3ccccc3)cc2)[C@@H](CO)N1S(=O)(=O)Cc1ccccc1	i	i	i	i	nt
NCCCC[C@H]1CNC(=S)N1CC1CCCCC1	i	84.6	i	i	i
Cc1ccc2nc(N(CCCN(C)C)C(=O)c3cc(-c4cccs4)nc4ccccc34)sc2c1	i	54	i	i	i
NC(=NCCCCCCN=C(N)/N=C(\N)Nc1ccc(Cl)cc1)/N=C(\N)Nc1ccc(Cl)cc1	59!	95	98!	i	i
O=C(c1ccc(=O)[nH]c1)N1CCN(S(=O)(=O)c2ccc(Cl)cc2)CC1	i	i	i	i	nt
SMILES	RAD54 branch	RAD52 inh	PAX8 reporter	FN deposition inh	DNA binder FP
CCOC(=O)/C=C/C(=O)OCC(=O)Nc1cccc(Cl)c1Cl	i	i	i	i	nt
CC(=O)Nc1cccc(NS(=O)(=O)c2ccccc2[N+](=O)[O-])c1	nt	i	i	i	nt
C#CCOCCOCCOCCNc1nc(N2CCN(C(=O)[C@H]([C@@H](C)CC)n3cc([C@@H](N)CO)nn3)CC2)nc(N2CCN(C(=O)[C@H](CCCCN)n3cc([C@@H](N)C(C)CC)nn3)CC2)n1 (some centres undefined)	i	57	i	i	i
CN(C1CCCCC1)S(=O)(=O)c1ccc(C(=O)Nc2sc3c(c2C(N)=O)CC(C)(C)NC3(C)C)cc1	i	77.8	i	i	i
COc1ccc2c3c(n(C)c2c1)[C@@H](CO)N(CC1CCCC1)CC31CCN(C(=O)CN(C)C)CC1	nt	i	i	nt	nt
CN1c2ccc(-c3cccc(F)c3)cc2[C@@H]2[C@@H](CCN2C(=O)c2ccccc2F)[C@@H]1CO	i	i	i	i	nt
CC(C)NC(=O)N(C)C[C@H]1OCCCC[C@H](C)Oc2ccc(NS(C)(=O)=O)cc2C(=O)N([C@@H](C)CO)C[C@@H]1C	i	i	i	nt	nt
CCCCCC(=O)C(=O)c1ccc(O)cc1O	i	i	i	i	nt
CC(C)C[C@@H]1CN=C(N)N1C[C@@H]1CCCN1C[C@@H](C(C)C)N1C[C@@H](Cc2ccccc2)N(CCc2ccc(Cl)c(Cl)c2)C1=N	i	50.8	i	i	i
CN/C(=C/[N+](=O)[O-])NCCSCc1ccc(CN(C)C)o1	i	54.8	i	i	i
CCN(CC)CCCNC(=O)CCC(=O)Nc1ccc2nc(N3CCCCC3)cc(C)c2c1	nt	i	i	i	nt

From PubChem
